From ChEMBL document CHEMBL1671663, “In vivo characterization of the peptide deformylase inhibitor LBM415 in murine infection models” (Antimicrob Agents Chemother, 2009)
In brackets after ≈: the same amount, converted by molar mass. Activity calls are given as the source filed them. No cut-off for these calls is given here.

Assays:
Staphylococcus aureus [1] = experiment: Antimicrobial activity against methicillin susceptible Staphylococcus aureus ATCC 13709 infected in po dosed NMRI mouse treated 1 and 5 hrs post infection; format: functional; conditions: ATCC 13709, po
In short: (§1)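 Intraperitoneal infection (0.3 ml/mouse, 10 to 100 times minimal lethal dose) with inoculum in 0.86% NaCl; ATCC 49951 grown overnight in Mueller-Hinton broth (1.7 × 10^7 to 2.2 × 10^7 CFU/mouse), ATCC 13709 in tryptic soy broth (7.3 × 10^7 to 2 × 10^8 CFU/mouse). Groups of 5 to 6 mice, typically three doses, treated 1 and 5 h postinfection; vehicle controls. ED50 by probit analysis of day-8 survival.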

Streptococcus pneumoniae [2] = experiment: Antimicrobial activity against multiple drug-resistant Streptococcus pneumoniae ATCC 700677 by broth microdilution method; format: functional
In short: (§2)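 MICs determined by broth microdilution following CLSI guidelines. Inocula came from overnight Mueller-Hinton broth (ATCC 49951, NB01021) or overnight Trypticase soy agar culture (ATCC 6301). ATCC 6303 and ATCC 700677 came from a 5-h log culture in Todd-Hewitt broth–30% horse serum.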

Streptococcus pneumoniae [3] = experiment: Antimicrobial activity against Streptococcus pneumoniae ATCC 6301 infected in po dosed NMRI mouse administered thrice daily for 4 days; conditions: ATCC 6301, po, 96 h
Staphylococcus aureus [4] = experiment: Antimicrobial activity against methicillin susceptible Staphylococcus aureus ATCC 49951 infected in sc dosed NMRI mouse treated 1 and 5 hrs post infection; format: functional; conditions: ATCC 49951, sc; in short: as §1
Staphylococcus aureus [5] = experiment: Antimicrobial activity against methicillin susceptible Staphylococcus aureus ATCC 49951 infected in po dosed NMRI mouse treated 1 and 5 hrs post infection; format: functional; conditions: ATCC 49951, po; in short: as §1
Staphylococcus aureus [6] = experiment: Antimicrobial activity against methicillin-resistant Staphylococcus aureus NB01021 infected in po dosed BALB/c mouse administered 0, 4, 23 hrs post infection; format: functional
In short: (§3)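 Female BALB/c mice (19–23 g) infected intraperitoneally with MRSA NB01021 in 5% hog gastric mucin, 2.1 × 10^7 to 2.8 × 10^7 CFU/mouse (0.3 ml), 10–100× minimal lethal dose. Three dose levels, groups of 5–6; vehicle controls. Treatment 0, 4 and 23 h post-infection. Observed 8 days; ED50 with 95% CI by probit analysis of day-8 survival.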

Staphylococcus aureus [7] = experiment: Antimicrobial activity against methicillin-susceptible Staphylococcus aureus ATCC 13709 by broth microdilution method; format: functional
In short: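 MIC by broth microdilution following CLSI guidelines.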

Staphylococcus aureus [8] = experiment: Antimicrobial activity against methicillin-resistant Staphylococcus aureus NB01021 by broth microdilution method; format: functional; in short: as §2
Staphylococcus aureus [9] = experiment: Antimicrobial activity against methicillin-susceptible Staphylococcus aureus ATCC 49951 by broth microdilution method; format: functional; in short: as §2
[10] = Bioavailability in CD1 mouse at 20 mg/kg, po by liquid chromatography/mass spectroscopy; conditions: in vivo
Streptococcus pneumoniae [11] = experiment: Antimicrobial activity against Streptococcus pneumoniae ATCC 6303 infected in BALB/c mouse pneumonia model assessed as complete eradication of bacteria at 40 mg/kg, po administered twice daily 3 days starting 16 hrs post infection; format: functional, organism-based; parameters: dose 40 mg/kg
In short: (§4)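 Anesthetized (ketamine/xylazine) female BALB/c mice (19 to 22 g) inoculated intranasally with 50 µl log-phase culture (1.4 × 10^5 CFU/mouse). Oral treatment, six mice per group, at 16, 27, 40, 51, 64 and 75 h postinfection; vehicle controls. Lungs harvested one day after last dose, homogenized, plated; log10 CFU/lung. Deaths assigned 9 log10 CFU/lung; Kruskal-Wallis with Dunn's test versus control.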

Streptococcus pneumoniae [12] = experiment: Antimicrobial activity against Streptococcus pneumoniae ATCC 6303 infected in po dosed BALB/c mouse pneumonia model assessed as complete eradication of bacteria administered twice daily 3 days starting 16 hrs post infection; format: functional; in short: as §4
Streptococcus pneumoniae [13] = experiment: Antimicrobial activity against Streptococcus pneumoniae ATCC 6303 infected in BALB/c mouse pneumonia model assessed as reduction in lung bacterial load at 20 mg/kg, po administered twice daily 3 days starting 16 hrs post infection; format: functional; in short: as §4
Streptococcus pneumoniae [14] = experiment: Antimicrobial activity against multiple drug resistant Streptococcus pneumoniae ATCC 700677 infected in po dosed BALB/c mouse administered twice daily for 3 days; format: functional; conditions: ATCC 700677, po, 72 h
In short: (§5)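 Female BALB/c mice (19–23 g) infected intraperitoneally with ATCC 700677 from a 5-h Todd-Hewitt–30% horse serum log culture, suspended in 5% hog mucin, 1.5 × 10^7 to 2 × 10^7 CFU/mouse. Groups of 5–6, typically three dose levels; vehicle controls. Dosed 1, 5, 17, 27, 42, 51 h post-infection. ED50 from day-8 survival by probit analysis, with 95% CI.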

[15] = Volume of distribution at steady state in CD1 mouse at 5 mg/kg, iv by liquid chromatography/mass spectroscopy; format: ADME, organism-based; parameters: dose 5 mg/kg, route intravenous; conditions: in vivo, read-out: Vdss
In short: (§6)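 CD1 mice given 20 mg/kg p.o. or 5 mg/kg i.v.; blood sampled from three mice per time point, first at 0.083 h (i.v.) or 0.25 h (p.o.), last at 24 h. Plasma separated by centrifugation (10,000 rpm, 10 min, 4°C), stored at −80°C, assayed by LC/MS. Mean concentration-time course used for parameters; F from ratio of dose-normalized AUCs; C0 extrapolated from i.v. curve.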

[16] = Clearance in CD1 mouse at 5 mg/kg, iv by liquid chromatography/mass spectroscopy; format: ADME, organism-based; parameters: dose 5 mg/kg, route intravenous; conditions: in vivo; in short: as §6
[17] = AUC in CD1 mouse at 20 mg/kg, po by liquid chromatography/mass spectroscopy; format: ADME, organism-based; parameters: dose 20 mg/kg, route oral; conditions: plasma; in short: as §6
Streptococcus pneumoniae [18] = experiment: Antimicrobial activity against Streptococcus pneumoniae ATCC 6303 by broth microdilution method; format: functional; in short: as §2
Streptococcus pneumoniae [19] = experiment: Antimicrobial activity against Streptococcus pneumoniae ATCC 6301 by broth microdilution method; format: functional; in short: as §2
Staphylococcus aureus [20] = experiment: Antimicrobial activity against multiple drug resistant Staphylococcus aureus NB01021 infected in immunocompetent NMRI mouse soft tissue infection model assessed as reduction in thigh bacterial load at 50 mg/kg, po administered thrice a day for 2 days; format: functional
In short: (§7)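 Thigh infection: 50 µl of freshly prepared NB01021 suspension (3.8 × 10^6 CFU/thigh) injected intramuscularly into the left hind thigh of female NMRI mice (20–23 g). Oral doses at 0, 4, 8, 24, 28, 32 h; vehicle controls. Thighs excised 18 h after last dose, homogenized in saline and plated on blood agar (detection limit 100 CFU/thigh). Medians compared to controls by Mann-Whitney rank sum test.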

[21] = AUC in CD1 mouse at 5 mg/kg, iv by liquid chromatography/mass spectroscopy; format: ADME, organism-based; parameters: dose 5 mg/kg, route intravenous; conditions: plasma; in short: as §6
[22] = Tmax in CD1 mouse at 20 mg/kg, po by liquid chromatography/mass spectroscopy; format: ADME, organism-based; parameters: dose 20 mg/kg, route oral; conditions: in vivo; in short: as §6
Streptococcus pneumoniae [23] = experiment: Antimicrobial activity against multiple drug resistant Streptococcus pneumoniae ATCC 700677 infected in sc dosed BALB/c mouse administered twice daily for 3 days; format: functional; conditions: ATCC 700677, sc, 72 h; in short: as §5
Staphylococcus aureus [24] = experiment: Antimicrobial activity against multiple drug resistant Staphylococcus aureus NB01021 infected in immunocompetent NMRI mouse soft tissue infection model assessed as reduction in thigh bacterial load at 5.6 mg/kg, po administered thrice a day for 2 days; format: functional; in short: as §7
Mus musculus [25] = experiment: Drug concentration at time zero in CD1 mouse at 5 mg/kg, iv by liquid chromatography/mass spectroscopy; format: ADME, organism-based; parameters: dose 5 mg/kg, route intravenous; conditions: in vivo; in short: as §6
Staphylococcus aureus [26] = experiment: Antimicrobial activity against multiple drug resistant Staphylococcus aureus NB01021 infected in immunocompetent NMRI mouse soft tissue infection model assessed as reduction in thigh bacterial load at 16.7 mg/kg, po administered thrice a day for 2 days; format: functional; in short: as §7
Streptococcus pneumoniae [27] = experiment: Antimicrobial activity against Streptococcus pneumoniae ATCC 6303 infected in BALB/c mouse pneumonia model assessed as reduction in lung bacterial load at 80 mg/kg, po administered twice daily 3 days starting 16 hrs post infection; format: functional; in short: as §4
Streptococcus pneumoniae [28] = experiment: Antimicrobial activity against Streptococcus pneumoniae ATCC 6303 infected in BALB/c mouse pneumonia model assessed as reduction in lung bacterial load at 40 mg/kg, po administered twice daily 3 days starting 16 hrs post infection; format: functional; in short: as §4
Mus musculus [29] = experiment: Cmax in CD1 mouse at 20 mg/kg, po by liquid chromatography/mass spectroscopy; format: ADME, organism-based; parameters: dose 20 mg/kg, route oral; conditions: in vivo; in short: as §6
Staphylococcus aureus [30] = experiment: Antimicrobial activity against methicillin-resistant Staphylococcus aureus NB01021 infected in sc dosed BALB/c mouse administered 0, 4, 23 hrs post infection; format: functional; in short: as §3

| Structure (SMILES) | ED50 (Staphylococcus aureus [1]) | MIC (Streptococcus pneumoniae [2]) | ED50 (Streptococcus pneumoniae [3]) | ED50 (Staphylococcus aureus [4]) | ED50 (Staphylococcus aureus [5]) | ED50 (Staphylococcus aureus [6]) | MIC (Staphylococcus aureus [7]) | MIC (Staphylococcus aureus [8]) | MIC (Staphylococcus aureus [9]) | ED50 (Streptococcus pneumoniae [14]) | MIC (Streptococcus pneumoniae [18]) | MIC (Streptococcus pneumoniae [19]) | further results |
| --- | --- | --- | --- | --- | --- | --- | --- | --- | --- | --- | --- | --- | --- |
| CC(=O)NC[C@H]1CN(c2ccc(N3CCOCC3)c(F)c2)C(=O)O1 [LINEZOLID] | 10.3 mg/kg | 0.25 µg/mL (≈ 0.741 µM) | 5.6 mg/kg | 7.4 mg/kg | 7 mg/kg | 2 mg/kg | 1 µg/mL (≈ 2.96 µM) | 1 µg/mL (≈ 2.96 µM) | 1 µg/mL (≈ 2.96 µM) | – | – | – | – |
| CCCC[C@H](CN(O)C=O)C(=O)N1CCC[C@H]1C(=O)Nc1ccc(F)c[n+]1[O-] | 13.2 mg/kg | 0.5 µg/mL (≈ 1.26 µM) | 6.4 mg/kg | 1.1 mg/kg | 2.3 mg/kg | 5.9 mg/kg | 4 µg/mL (≈ 10.1 µM) | 2 µg/mL (≈ 5.05 µM) | 0.125 µg/mL (≈ 0.315 µM) | 36.6 mg/kg | 2 µg/mL (≈ 5.05 µM) | 0.125 µg/mL (≈ 0.315 µM) | bioavailability [10]: 53%; Activity (Streptococcus pneumoniae [11]): Active; ED50 (Streptococcus pneumoniae [12]): 23.3 mg/kg; log10cfu (Streptococcus pneumoniae [13]): 5.1; Vd [15]: 3.12 L/kg; clearance [16]: 30.8 mL/min/kg; AUC [17]: 5700 ng·h/mL; log10cfu (Staphylococcus aureus [20]): 3.6; AUC [21]: 2690 ng·h/mL; Tmax [22]: 30 min; ED50 (Streptococcus pneumoniae [23]): 4.8 mg/kg; log10cfu (Staphylococcus aureus [24]): 6.3; Drug uptake (Mus musculus [25]): 5361 ng/mL; log10cfu (Staphylococcus aureus [26]): 5.6; log10cfu (Streptococcus pneumoniae [27]): 2.3; log10cfu (Streptococcus pneumoniae [28]): <2; Cmax (Mus musculus [29]): 4250 ng/mL; ED50 (Staphylococcus aureus [30]): 0.7 mg/kg |
| COc1c(N2C[C@@H]3CCCN[C@@H]3C2)c(F)cc2c(=O)c(C(=O)O)cn(C3CC3)c12 [MOXIFLOXACIN] | – | ≤ 0.06 µg/mL | – | – | – | – | ≤ 0.03 µg/mL | 1 µg/mL (≈ 2.49 µM) | 0.06 µg/mL (≈ 0.149 µM) | – | 0.5 µg/mL (≈ 1.25 µM) | 0.5 µg/mL (≈ 1.25 µM) | ED50 (Streptococcus pneumoniae [12]; Streptococcus pneumoniae, ATCC 6303, po): 14.3 mg/kg |
| CC[C@H]1OC(=O)[C@H](C)[C@@H](O[C@H]2C[C@@](C)(OC)[C@@H](O)[C@H](C)O2)[C@H](C)[C@@H](O[C@@H]2O[C@H](C)C[C@H](N(C)C)[C@H]2O)[C@](C)(OC)C[C@@H](C)C(=O)[C@H](C)[C@@H](O)[C@]1(C)O [CLARITHROMYCIN] | 8.7 mg/kg | 32 µg/mL (≈ 42.8 µM) | 2.1 mg/kg | 1.2 mg/kg | 7.7 mg/kg | – | 0.5 µg/mL (≈ 0.668 µM) | > 64 µg/mL | 1 µg/mL (≈ 1.34 µM) | > 60 mg/kg | 0.03 µg/mL (≈ 0.0401 µM) | 0.015 µg/mL (≈ 0.0201 µM) | – |
